Experimental data published in ChEMBL document CHEMBL1165860, “Synthesis and potential cytotoxic activity of new phenanthrylphenol-pyrrolobenzodiazepines” (2010).
Active and inactive are the calls of the source. The calls are words filed in the database; no cut-off is given here.

Legend:
[1] = tested on: MCF7; test: Increase of cytosolic cytochrome c level in human MCF7 cells at 2 uM after 24 hrs by Western blot analysis; type: functional, cell-based
In short: (§1)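 MCF-7 cells were grown in DMEM with 10% FCS and penicillin/streptomycin at 37 °C in 5% CO2, then treated for 24 h. Cells were lysed in ice-cold RIPA buffer with protease inhibitors and NaF. Protein was measured by Bradford assay, and 30 µg per lane was run on 12% SDS-PAGE and transferred to PVDF. Antibody steps: primary at 4 °C overnight, HRP secondary 1:2000, chemiluminescent detection.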

[2] = tested on: MCF7; test: Increase of cytosolic cytochrome c level in human MCF7 cells at 4 uM after 24 hrs by Western blot analysis; type: functional, cell-based; in short: as §1
[3] = tested on: MCF7; test: Induction of apoptosis in human MCF7 cells assessed as increase of caspase 8 activation at 4 uM after 1 hr by […] method; type: functional, cell-based
In short: (§2)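 Colorimetric caspase-8 kit on lysates of treated MCF-7 cells. The IETD-pNA substrate was incubated with cell lysate at 37 °C for 1 h, and absorbance was read at 405 nm. Untreated cells served as the control.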

[4] = tested on: MCF7; test: Cell cycle arrest in human MCF7 cells assessed as accumulation at S phase at 4 uM after 24 hrs using propidium iodide staining by flow cytometry; type: functional
In short: (§3)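 MCF-7 cells were grown in DMEM with 10% fetal calf serum, penicillin and streptomycin, at 37 °C in 5% CO2. They were treated for 24 h at 2 and 4 µM, with DMSO-treated cells as controls. Cells were trypsinised, fixed in ice-cold 70% ethanol at 4 °C for 30 min, and RNaseA-treated at 37 °C for 30 min. Phases were read by flow cytometry.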

[5] = tested on: MCF7; test: Cell cycle arrest in human MCF7 cells assessed as accumulation at G0 phase at 4 uM after 24 hrs using propidium iodide staining by flow cytometry; type: functional; in short: as §3
[6] = tested on: MCF7; test: Increase of PARP cleavage in human MCF7 cells at 2 uM after 24 hrs by Western blot analysis; type: functional, cell-based; in short: as §1
[7] = tested on: MCF7; test: Cell cycle arrest in human MCF7 cells assessed as accumulation at G0 phase at 2 uM after 24 hrs using propidium iodide staining by flow cytometry; type: functional; in short: as §3
[8] = tested on: MCF7; test: Cell cycle arrest in human MCF7 cells assessed as accumulation at G2/M phase at 4 uM after 24 hrs using propidium iodide staining by flow cytometry; type: functional; in short: as §3
[9] = tested on: MCF7; test: Cell cycle arrest in human MCF7 cells assessed as accumulation at G2/M phase at 2 uM after 24 hrs using propidium iodide staining by flow cytometry; type: functional; in short: as §3
[10] = tested on: MCF7; test: Cell cycle arrest in human MCF7 cells assessed as accumulation at G1 phase at 2 uM after 24 hrs using propidium iodide staining by flow cytometry; type: functional; in short: as §3
[11] = tested on: MCF7; test: Cell cycle arrest in human MCF7 cells assessed as accumulation at S phase at 2 uM after 24 hrs using propidium iodide staining by flow cytometry; type: functional; in short: as §3
[12] = tested on: MCF7; test: Increase of PARP cleavage in human MCF7 cells at 4 uM after 24 hrs by Western blot analysis; type: functional, cell-based; in short: as §1
[13] = tested on: MCF7; test: Cell cycle arrest in human MCF7 cells assessed as accumulation at G1 phase at 4 uM after 24 hrs using propidium iodide staining by flow cytometry; type: functional; in short: as §3
[14] = tested on: Nucleic Acid; test: Inhibition of Escherichia coli pBR322 DNA cleavage after 16 hrs by RED100-restriction endonuclease digestion assay; type: nucleic-acid assay
In short: (§4)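 pBR322 DNA was preincubated with compound at final 2, 4, 8, 16 and 32 µM for 16 h at 37 °C. BamHI (10 U/µl) in BamHI buffer was then added for 2 h at 37 °C. Products were separated on agarose in 0.5× Tris–acetate EDTA at 80 V for 1 h and stained with ethidium bromide. Cut and uncut DNA served as controls.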

[15] = tested on: MCF7; test: Induction of p53 expression in human MCF7 cells; type: functional, cell-based
[16] = tested on: MCF7; test: Cytotoxicity against human MCF7 cells at 1 uM after 24 hrs by MTT assay relative to control; type: functional
In short: (§5)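 MCF-7 cells were seeded at 10,000 cells/well in DMEM with 10% fetal calf serum. They were exposed to 0.5, 1, 2 and 4 µM for 24 h. MTT reduction to formazan was read at 570 nm, with untreated controls taken as 100% viability. DMSO-treated cells served as an additional control.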

[17] = tested on: MCF7; test: Induction of apoptosis in human MCF7 cells assessed as increase of caspase 9 activation at 4 uM after 1 hr by fluorimetry based assay; type: functional, cell-based
[18] = tested on: MCF7; test: Decrease of cyclin D1 level in human MCF7 cells at 2 uM after 24 hrs by Western blot analysis; type: functional, cell-based
In short: (§6)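 MCF-7 cells were treated at 2 or 4 µM for 24 h, then lysed in ice-cold RIPA buffer with protease inhibitors and NaF. Protein was quantified by Bradford. Thirty µg per lane was run on 12% SDS-PAGE and transferred to PVDF. Membranes were blocked 2 h, given primary antibody overnight at 4 °C, then HRP secondary (1:2000) for 1 h. Bands were detected by chemiluminescence.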

[19] = tested on: MCF7; test: Cell cycle arrest in human MCF7 cells assessed as accumulation at G0 phase after 24 hrs using propidium iodide staining by flow cytometry; type: functional, cell-based; in short: as §3
[20] = tested on: MCF7; test: Induction of apoptosis in human MCF7 cells assessed as increase of caspase 9 activation at 2 to 4 uM after 1 hr by fluorimetry based assay in presence of caspase 9 inhibitor LEHD-CHO; type: functional, cell-based
[21] = tested on: Nucleic Acid; test: Inhibition of Escherichia coli pBR322 DNA cleavage at 16 uM after 16 hrs by RED100-restriction endonuclease digestion assay; type: nucleic-acid assay; in short: as §4
[22] = tested on: MCF7; test: Induction of apoptosis in human MCF7 cells assessed as increase of caspase 8 activation at 2 uM after 1 hr by […] method; type: functional, cell-based; in short: as §2
[23] = tested on: MCF7; test: Cytotoxicity against human MCF7 cells at 4 uM after 24 hrs by MTT assay relative to control; type: functional, cell-based; in short: as §5
[24] = tested on: MCF7; test: Induction of apoptosis in human MCF7 cells assessed as DNA fragmentation at 4 uM after 24 hrs using ethidium bromide staining by agarose gel electrophoresis; type: functional, cell-based
In short: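 1.5×10⁶ MCF-7 cells in 60 mm dishes were treated for 24 h and lysed in 10 mM Tris-HCl pH 7.5, 10 mM EDTA, 0.5% Triton X-100. The supernatant was digested with RNase A and proteinase K for 2 h at 37 °C. DNA was isolated by phenol–chloroform extraction and ethanol precipitation, run on 1% agarose with a 100 bp marker, and stained with ethidium bromide under UV.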

[25] = tested on: MCF7; test: Induction of apoptosis in human MCF7 cells assessed as increase of caspase 9 activation at 2 uM after 1 hr by fluorimetry based assay; type: functional, cell-based
[26] = tested on: MCF7; test: Decrease of cyclin D1 level in human MCF7 cells at 4 uM after 24 hrs by Western blot analysis; type: functional, cell-based; in short: as §6
[27] = tested on: MCF7; test: Cytotoxicity against human MCF7 cells at 2 uM after 24 hrs by MTT assay relative to control; type: functional; in short: as §5

inhibition [14]	inhibition [21]	Structure (SMILES)	Activity [1]	Activity [2]	Activity [3]	Activity [4]	Activity [5]	Activity [6]	Activity [7]	Activity [8]	Activity [9]	Activity [10]	Activity [11]	Activity [12]	Activity [13]	Activity [15]	Activity [17]	Activity [19]	Activity [22]	Activity [23]	further results
		COc1cc2c(cc1O)N=C[C@@H]1CCCN1C2=O	Active	Active	Active	14.16%	8.07%	Active	3.19%	3.5%	13.1%	65.98%	20.26%	Active	75.28%						
Dose-dependent effect	100%	COc1cc2c(cc1OCCCCCOc1ccc(-c3cc4ccccc4c4ccccc34)cc1)N=C[C@@H]1CCCN1C2=O	Active	Active	Active	4.86%	22.71%	Active	13.08%	2.46%	2.61%	75.84%	7.76%	Active	69.07%	Active	Active	Dose-dependent effect	Active	Active	Activity [16]: <=50%; Activity [18]: Active; Activity [20]: inactive; Activity [24]: Active; Activity [25]: Active; Activity [26]: Active
Dose-dependent effect	100%	COc1cc2c(cc1OCCCCOc1ccc(-c3cc4ccccc4c4ccccc34)cc1)N=C[C@@H]1CCCN1C2=O	Active	Active	Active	5.5%	20.86%	Active	15.08%	2.94%	4.25%	66.31%	12.45%	Active	70.3%	Active	Active	Dose-dependent effect	Active	Active	Activity [27]: <=50%; Activity [24]: Active
